For series [1], the system named is Escherichia coli. The series can be described thus: Antimicrobial activity against Escherichia coli assessed as microbial growth at 250 to 1000 uM measured up to 24 hrs in presence of riboflavin under day light exposure relative to control. The series is classed as functional. A digest of the protocol: (§1)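 E. coli was exposed to riboflavin (250, 500, 1000 μM) plus the S-nitrosothiol at 250, 500 or 1000 μM. Incubation was 24 h at 37 °C under a daylight LED (0.6 Lumen). Growth was read as OD at 570 nm at 0 h and 24 h. Controls were medium plus organism, antibiotic/antifungal mix, and riboflavin or RSNO alone. Triplicates on three occasions (n = 9), one-way ANOVA.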

Series [2] deals with Steinernema feltiae. Briefly: Nematocidal activity against Steinernema feltiae at 250 to 1000 uM in presence of riboflavin measured under dark condition up to 24 hrs. Type of series: functional, organism-based. A digest of the protocol:
(§2)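 S. feltiae nematodes were exposed to riboflavin (500 or 1000 μM) with the S-nitrosothiol, incubated 24 h at 37 °C without light. Controls were medium plus nematodes (negative), penicillin/streptomycin/amphotericin B (positive), and 1000 μM riboflavin or RSNO alone. Triplicates on three occasions (n = 9).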

A further series deals with Candida tropicalis. Briefly: Antimicrobial activity against Candida tropicalis assessed as reduction in microbial growth at 250 to 1000 uM measured up to 24 hrs in presence of xanthine/xanthine oxidase. The series is classed as functional, organism-based. A digest of the protocol: (§3)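 Xanthine (400 μM) and xanthine oxidase (50 mU mL–1) were combined with the S-nitrosothiol at 250, 500 and 1000 μM. Growth was read as optical density at 570 nm at 0 h and after 24 h at 37 °C. Controls were medium plus organism (negative) and penicillin/streptomycin/amphotericin B (positive). Runs were in triplicate on three occasions (n = 9), analysed by one-way ANOVA.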

Another series concerns Bacillus cereus. Briefly: Antimicrobial activity against Bacillus cereus assessed as microbial growth at 250 to 1000 uM measured up to 24 hrs in presence of xanthine/xanthine oxidase. Type of series: functional. Put shortly: as §3
Series [3] deals with Steinernema feltiae. The series can be described thus: Nematocidal activity against Steinernema feltiae assessed as nematode viability at 250 to 1000 uM measured up to 24 hrs in presence of xanthine oxidase. Type of series: functional.
The test system of a further series is Saccharomyces cerevisiae. The series can be described thus: Antimicrobial activity against Saccharomyces cerevisiae assessed as microbial growth at 250 to 1000 uM measured up to 24 hrs in presence of xanthine/xanthine oxidase. Type of series: functional. Put shortly:
as §3

Series [4] in a line: Induction of peroxynitrite anion generation assessed as peroxynitrite anion level in presence of xanthine/xanthine oxidase by DHR-123 indicator based spectrofluorometric method. Type of series: functional. A digest of the protocol: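 Peroxynitrite was generated by the S-nitrosothiol with xanthine (400 μM) and xanthine oxidase (50 mU mL–1), the reaction being started by adding substrate or enzyme. It was quantified spectrofluorometrically by dihydrorhodamine 123 oxidation to rhodamine 123, with excitation at 485 nm and emission at 530 nm.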

Series [5] has as its system Steinernema feltiae. Briefly: Nematocidal activity against Steinernema feltiae at 250 to 1000 uM measured under dark condition up to 24 hrs. Type of series: functional, organism-based. Put shortly:
as §2

In series [6] the test system is Steinernema feltiae. Briefly: Nematocidal activity against Steinernema feltiae assessed as nematode viability at 250 to 1000 uM measured up to 24 hrs in presence of xanthine/xanthine oxidase. The series is classed as functional.
In series [7] the test system is Escherichia coli. Briefly: Dark toxicity against Escherichia coli at 250 to 1000 uM measured under dark condition up to 24 hrs. The series is classed as organism-based. Particulars: in vivo. A digest of the protocol: (§4)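 E. coli was treated with the riboflavin (250, 500, 1000 μM) plus RSNO (250–1000 μM) system and incubated 24 h at 37 °C in the dark. Growth was read as OD at 570 nm at 0 and 24 h. Medium-only and antibiotic-mix controls were included, plus riboflavin and RSNO dilution controls. Triplicates on three occasions (n = 9).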

Series [8] concerns Escherichia coli. The series can be described thus: Dark toxicity against Escherichia coli at 250 to 1000 uM in presence of riboflavin measured up to 24 hrs. The series is classed as organism-based. To be noted: in vivo. Put shortly:
as §4

The subject of series [9] is Escherichia coli. The series can be described thus: Antimicrobial activity against Escherichia coli assessed as reduction in microbial growth measured up to 24 hrs in presence of riboflavin under day light exposure. The series is classed as functional, organism-based. A digest of the protocol: as §1
Series [10] in a line: Induction of peroxynitrite anion generation assessed as peroxynitrite anion level in presence of riboflavin by DHR-123 indicator based spectrofluorometric method. Type of series: functional. Put shortly:
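Peroxynitrite was generated by the S-nitrosothiol with riboflavin (250, 500, 1000 μM) illuminated by a standard lamp (0.6 Lumen, 310 K), followed over 2–24 h. It was detected by oxidation of dihydrorhodamine 123 to fluorescent rhodamine 123, with excitation at 485 nm and emission at 530 nm.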

Activity calls are given as the source filed them. No cut-off for these calls is given here.

`N[C@@H](CCC(=O)N[C@@H](CSN=O)C(=O)NCC(=O)O)C(=O)O` [S-NITROSOGLUTATHIONE]: the Activity is 20% in the series on Escherichia coli [1]; 6% with Bacillus cereus; 50% with Steinernema feltiae [3]; 9% in the series with Saccharomyces cerevisiae; 17.1 µM in series [4]; less than 10% in the series with Steinernema feltiae [6]. Also, the Activity entry in the series on Escherichia coli [7] is “Non-Toxic”; in the series with Escherichia coli [8] it was “Non-Toxic”; in the series on Escherichia coli [9], “Dose-dependent effect”; in series [10], 18.9 µM. Moreover, the result with Steinernema feltiae [2], in the series with Candida tropicalis and with Steinernema feltiae [5] was inactive.
Consider `CC(=O)N[C@@H](C(=O)O)C(C)(C)SN=O`, for which the outcome in the series on Candida tropicalis was inactive. Besides, the outcome in the series on Bacillus cereus and with Saccharomyces cerevisiae was Active. Also, the Activity with Steinernema feltiae [3] was 50%; in series [4], 15.4 µM; in the series with Steinernema feltiae [6] it was less than 10%; in the series with Escherichia coli [9] it was “Dose-dependent effect”; in series [10], 20.4 µM.
